Screens as filed in PubChem.
PMI act hi M6P – increases human PMI activity with near-saturating mannose 6-phosphate. P34949. coupled PMI enzyme assay, resazurin fluorescence, 20 min; stronger effect = higher value; 1 = untreated enzyme, 0 = substrate-free blank. actives 0.34% (n = 190,000). activation factor at 20 µM;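 active = activation factor of 2 or more at 20 µM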
Target sequence (P34949 whole entry, looked up): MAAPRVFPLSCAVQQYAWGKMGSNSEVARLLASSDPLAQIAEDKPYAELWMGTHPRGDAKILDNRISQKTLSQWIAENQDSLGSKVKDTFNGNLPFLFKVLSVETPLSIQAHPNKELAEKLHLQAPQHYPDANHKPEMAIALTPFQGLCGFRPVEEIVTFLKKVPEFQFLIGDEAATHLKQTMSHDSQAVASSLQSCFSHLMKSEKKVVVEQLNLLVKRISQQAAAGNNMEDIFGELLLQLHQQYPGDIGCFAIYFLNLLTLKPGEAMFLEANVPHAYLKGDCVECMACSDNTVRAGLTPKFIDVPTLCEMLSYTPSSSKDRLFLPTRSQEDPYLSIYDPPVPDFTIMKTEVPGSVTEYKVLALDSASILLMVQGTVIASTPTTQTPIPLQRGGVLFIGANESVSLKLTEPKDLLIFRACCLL
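Test system – human PMI in coupled enzyme assay · Timing – 20 min incubation at room temperature · Detection – Diaphorase-driven resazurin-to-resorufin fluorescence, excitation 544, emission 590 nm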
Diaphorase act – activates diaphorase or chemically reduces, flagging diaphorase assay artifacts | Diaphorase/resazurin coupled assay, resorufin fluorescence, 16 min; stronger effect = higher value; 1 = vehicle wells, 0 = NADH-free wells | actives 0.005% (n = 190,000) | activation factor at 20 µM;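 active = diaphorase activity raised at least twofold by the compound at 20 µM; inactive = activation factor below 2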
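Material: bacterial diaphorase enzyme (C. kluyveri); amount: enzyme 0.07 U/mL final; reagent: NADH substrate 0.114 mM plus resazurin dye 0.1 mM, final; doses: single compound dose of 20 µM, 1% DMSO final; timing: 16 min enzyme reaction, ambient temperature; measured by: fluorescence of resorufin, 544 nm excitation, 590 nm emission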
Diaphorase inh – diaphorase inhibition or chemical oxidation counter-screen; diaphorase resazurin-to-resorufin fluorescence, NADH, 16 min; bacterial (C. kluyveri) enzyme, not human; inhibition, % at 20 µM; actives 0.69% (n = 190,000); AID 1217;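 active = primary screen inhibition at 20 µM above a set limit, cut at about 50% in these data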
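Test system: bacterial diaphorase enzyme (C. kluyveri); Quantity: 0.14 U/mL diaphorase, enzyme working solution; Times: reaction incubation of 16 min at room temperature; Measured by: fluorescence of resorufin formed from resazurin, Ex 544/Em 590 nm; Benchmarks: positive control minus NADH, DMSO neutral control.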
PMI act – phosphomannose isomerase (human) activation; actives 0.005% (n = 190,000); purified human PMI, coupled resazurin fluorescence, 20 min; stronger effect = higher value; 1 = vehicle control, 0 substrate-free wells; activation factor at 20 µM; AID 1214;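 active = activation factor of 2 or more at 20 µM, relative to plate controls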
G6PDH CS – counter-screen for G6PDH assay hits: L. mesenteroides G6PDH inhibition; Purified L. mesenteroides G6PDH, diaphorase/resazurin coupled fluorescence, 45 min; actives 0.12% (n = 200,000); inhibition, % at 5 µM; in the data active = inhibition above about 50%
Of the large screens only hits and unclear results are named; the others gave an inactive call. Rows were chosen to be rich in hits. Some 1.1% of all compounds tested hit in one or more screens of this group.

O=C(CCN1CCN(c2ccccc2)CC1)N/N=C/c1ccc(O)c(O)c1O	Diaphorase inh 64.1
COc1ccc(CCNC(=O)c2cnn3c(C(F)F)cc(C)nc23)cc1OC	Diaphorase inh 78.5
COc1ccc(/C=N/n2c(-c3n[nH]c4c3CCC4)n[nH]c2=S)cc1OC	Diaphorase inh 63
CC(C(=O)Nc1nc2ccccc2s1)n1cc([N+](=O)[O-])cn1 (stereo unspecified)	none
CC1(C)CC(=O)C(=C2SCCCS2)C(=O)C1	none
N#C/C(=C\c1cccc(NC(=O)c2ccccc2Cl)c1)C(=O)NCCc1ccccc1	none
Cc1cc(C)c(NS(=O)(=O)c2cccc3cccnc23)c(C)c1	none
COc1cccc(C2C=C(Nc3ccccc3)C(=O)N2c2ccccc2)c1 (stereo unspecified)	PMI act hi M6P 2.2
CCOC(=O)c1cc2c(=O)n3ccccc3nc2n(CCCOC)c1=NC(=O)c1cccnc1	PMI act hi M6P 2
Cc1cccc(-n2c3nc(=O)[nH]c(=O)c-3cc3c(C)nn(-c4ccccc4)c32)c1C	none
CC(C)(C)N1NC2(CCCCC2)NC1=S	PMI act hi M6P 2.1
COc1ccc(N/C(=C(/C(Cl)=C(Cl)Cl)[N+](=O)[O-])n2nnc3ccccc32)cc1	none
Cc1cc(C)c2nc(NCCCNC(=S)NCCCN(C)C)c(C#N)cc2c1	none
COc1ccc(CN2C(=O)/C(=C/c3ccc(-c4ccc(Cl)c(C(=O)O)c4)o3)SC2=S)cc1	none
CN(CC(=O)Nc1ccc(N2CCOCC2)cc1)CC(=O)Nc1ccccc1C#N	none
Cc1cc(C(=O)N/N=C/c2cccc([N+](=O)[O-])c2O)n[nH]1	Diaphorase inh 50
Cc1cc(N2CCOCC2)ccc1/C=C1/SC(=O)NC1=O	none
COc1ccc2c(c1)CC/C(=C\Nc1ccc3c(c1)OCO3)C2=O	Diaphorase inh 81.6, G6PDH CS 59.2
COc1ccc(-c2noc(CCCc3ccccc3)n2)cc1OC	none
S=c1[nH]c(-c2ccccc2)cn1/N=C/c1ccc(Br)cc1	none
O=C1C(N2CCOCC2)=C(n2nnc3ccccc32)C(=O)c2ccccc21	G6PDH CS 61
CC(C)CN1C(=O)c2ccccc2C1(O)Cc1ccccc1 (stereo unspecified)	PMI act hi M6P 2
